The source made the active and inactive calls. The rule behind the calls is not given here.
Key:
[1] = Cytotoxicity against mouse AML12 cells assessed as reduction in cell viability incubated for 48 hrs by MTT assay; format: toxicity, cell-based; settings: AML12 cells
How it was run: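 Stable AML12HBV10 hepatocytes (AML12-derived), cultured without tetracycline, were exposed to 2-fold serial dilutions (50 μM to 1.56 μM) for 48 h. Viability was inspected microscopically and quantified by MTT. CC50 was the concentration lowering viability by 50%.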

Hepatitis B virus [2] = experiment: Antiviral activity against HBV infected in AML12HBV10 cells assessed as reduction viral replication incubated for 48 hrs; format: functional, organism-based; settings: AML12HBV10, 48 h
How it was run: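 AML12HBV10 cells were seeded at 2 x 10^4 per well without tetracycline. After one day, 2-fold serial dilutions (10 μM to 0.08 μM) were applied for 48 h. Lysates were denatured, neutralized and dot-blotted, then hybridized with a 32P-labelled riboprobe specific for HBV minus-strand DNA and read by phosphorimager. EC50 was the concentration reducing HBV DNA by 50%.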

Hepatitis B virus [3] = experiment: Antiviral activity against HBV infected in AML12HBV10 cells assessed as decrease in encapsidated pgRNA at 1 to 5 uM after 2 days by Northern blot hybridization; format: functional, organism-based; settings: dose 1-5 µM, time 2.0 day
How it was run: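 AML12HBV10 cells were induced by tetracycline withdrawal for 24 h, then mock (DMSO) or compound treated for 48 h, with tetracycline-maintained cells as negative control. Encapsidated pgRNA was detected by Northern blot hybridization, using ribosomal RNA as loading control.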

Hepatitis B virus [4] = experiment: Antiviral activity against HBV infected in AML12HBV10 cells assessed as decrease in capsid assembly at 1 to 5 uM after 2 days by Northern blot hybridization; format: functional, organism-based; settings: dose 1-5 µM, time 2.0 day
How it was run: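 AML12HBV10 cells (mouse hepatocyte line carrying tetracycline-inducible, envelope-deficient HBV genome) in 24-well plates. Tetracycline was removed for 24 h before treatment; tetracycline-maintained cells served as negative control. Cells were mock (DMSO) or compound treated for a further 48 h. Intracellular capsids and core-associated DNA were resolved by native agarose gel particle assay.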

Hepatitis B virus [5] = experiment: Antiviral activity against HBV infected in AML12HBV10 cells assessed as change in core protein at 1 to 5 uM after 2 days by Northern blot hybridization; format: functional, organism-based; settings: dose 1-5 µM, time 2.0 day
How it was run: (§1)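 AML12HBV10 cells in 24-well plates were kept with or without tetracycline for 24 h. Tet-maintained cells served as the no-pgRNA negative control. Cells were then mock (DMSO) or compound treated for 48 h. Total viral RNA and encapsidated pgRNA were read by Northern blot with rRNA as loading control. Core protein was read by Western blot (C-terminal 14-residue antibody, β-actin control), capsids by native particle gel assay, and replication intermediates by Southern blot.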

Hepatitis B virus [6] = experiment: Antiviral activity against HBV infected in AML12HBV10 cells assessed as decrease in viral DNA replication at 1 to 5 uM after 2 days by Northern blot hybridization; format: functional, organism-based; settings: dose 1-5 µM, time 2.0 day; how it was run: as §1
Hepatitis B virus [7] = experiment: Antiviral activity against HBV infected in AML12HBV10 cells assessed as change in total viral RNA at 1 to 5 uM after 2 days by Northern blot hybridization; format: functional, organism-based; settings: dose 1-5 µM, time 2.0 day; how it was run: as §1
Hepatitis B virus [8] = experiment: Antiviral activity against HBV infected in HepDES19 cells assessed as reduction viral DNA incubated for 4 days by qPCR analysis; format: functional, organism-based; settings: HepDES19, 96 h
How it was run: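 HepDES19 (HepG2-derived, tetracycline-inducible HBV) cells in 24-well plates, cultured without tetracycline for 2 days, then mock or serial 2-fold compound dilutions for 4 more days. Cytoplasmic HBV core DNA was extracted and quantified by qPCR. EC50 came from triplicate biological experiments by regression.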

[9] = Cytotoxicity against human HepDES19 cells assessed as reduction in cell viability incubated for 6 days by MTT assay; format: toxicity, cell-based; settings: time 6 day
How it was run: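 Tetracycline-free HepDES19 cells in 96-well plates were exposed to […] serial dilutions (50 μM to 0.39 μM) for 6 days. Viability was checked by microscopy and measured by MTT. CC50 was the concentration reducing viability by 50%.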

SMILES	CC50 at 48 h [1]	EC50 (Hepatitis B virus [2])	further results
NC1CCN(C(=O)Nc2ccc(F)c(Cl)c2)c2ccccc21 (racemic)	> 100 µM	> 10 µM	–
[N-]=[N+]=Nc1ccc(NC(=O)N2CCNc3ccccc32)cc1Cl	> 100 µM	1.66 µM	–
O=C1CN(C(=O)Nc2ccc(F)c(Cl)c2)c2ccccc2N1	> 50 µM	> 10 µM	–
O=C(Nc1ccc(F)c(Cl)c1)N1CC(CN2CCC(F)(F)C2)Nc2ccccc21 (stereo not drawn)	> 100 µM	5.09 µM	–
O=C(Nc1ccc(F)c(F)c1)N1c2ccccc2NCC1CN1CCC(F)(F)CC1 (stereo not drawn)	> 50 µM	0.39 µM	–
O=C(Nc1ccc(C(O)(C(F)(F)F)C(F)(F)F)cc1)N1CCNc2ccccc21	> 20 µM	> 10 µM	–
O=C(Nc1ccc(F)c(C(F)(F)F)c1)N1c2ccccc2NCC1CN1CCC(F)(F)CC1 (stereo not drawn)	31.4 µM	0.34 µM	–
CC1CNc2ccccc2N1C(=O)Nc1ccc(F)c(Cl)c1 (stereo not drawn)	> 100 µM	3.02 µM	–
O=C(Nc1ccc(F)c(Cl)c1)N1CCN(C(=O)Nc2ccc(F)c(Cl)c2)c2ccccc21	> 12.5 µM	1.01 µM	Activity (Hepatitis B virus [3]): Active; Activity (Hepatitis B virus [4]): Active; Activity (Hepatitis B virus [5]): inactive; Activity (Hepatitis B virus [6]): Active; Activity (Hepatitis B virus [7]): inactive
O=S(=O)(Nc1ccc(F)c(Cl)c1)N1CCNc2ccccc21	> 100 µM	> 10 µM	–
O=C(Nc1ccc(F)c(Cl)c1)N1CC(CN2CCC(F)(F)C2)N(C(=O)Nc2ccc(F)c(Cl)c2)c2ccccc21 (stereo not drawn)	> 100 µM	1.14 µM	–
O=C(Nc1ccc(F)c(Cl)c1)N1CCc2cccnc21	> 25 µM	> 10 µM	–
O=C(Nc1cccc(Cl)c1)N1c2ccccc2NCC1CN1CCC(F)(F)CC1 (stereo not drawn)	> 50 µM	0.35 µM	–
O=C(Nc1ccc(F)c(Cl)c1)N1CCN(C(=O)Nc2cc(Cl)c(F)cc2F)c2ccccc21	> 20 µM	0.39 µM	EC50 (Hepatitis B virus [8]): 0.95 µM; CC50 at 144 h [9]: 16.8 µM
O=C(Nc1ccc(F)c(C(F)F)c1)N1c2ccccc2NCC1CN1CCC(F)(F)CC1 (stereo not drawn)	> 50 µM	0.1 µM	EC50 (Hepatitis B virus [8]): 0.04 µM; CC50 at 144 h [9]: 29.3 µM
O=C(NCc1ccccc1)N1CCN(C(=O)Nc2ccc(F)c(Cl)c2)c2ccccc21	> 20 µM	> 10 µM	–
O=C(Nc1ccc(F)c(Cl)c1)N1CCNc2cc(F)c(F)cc21	> 100 µM	1.78 µM	–
O=C(Nc1ccc(F)c(Cl)c1)N1c2ccccc2NCC1c1ccccc1 (stereo not drawn)	> 50 µM	0.78 µM	–
O=C(Nc1ccc(F)c(Cl)c1)N1CC2(CCCC2)Nc2ccccc21	> 100 µM	> 10 µM	–

SMILES	CC50 at 48 h [1]	EC50 (Hepatitis B virus [2])	further results
O=C(Nc1ccccc1)N1CCN(C(=O)Nc2ccc(F)c(Cl)c2)c2ccccc21	> 12.5 µM	7.34 µM	–
O=C(Nc1cccc(Cl)c1)N1CCN(C(=O)Nc2ccc(F)c(Cl)c2)c2ccccc21	> 100 µM	0.65 µM	–
O=C(Nc1ccc(F)c(Cl)c1)N1CCN(C(=O)Nc2ccc(F)c(Cl)c2)[C@H]2CCCC[C@H]21	> 100 µM	> 10 µM	–
O=C(Nc1ccc(F)c(Cl)c1)N1CCN[C@H]2CCCC[C@H]21 (relative stereo)	> 100 µM	> 10 µM	–
O=C(Nc1cccc(Cl)c1)N1CCNc2ccccc21	> 100 µM	1.13 µM	–
CC1(C)CCN(CC2CNc3ccccc3N2C(=O)Nc2ccc(F)c(Cl)c2)CC1 (stereo not drawn)	> 40 µM	> 10 µM	–
O=C(Nc1cc(Cl)ccc1F)N1CCNc2ccccc21	> 100 µM	0.77 µM	–
O=C(Cc1ccc(F)c(Cl)c1)N1CCNc2ccccc21	> 20 µM	> 10 µM	–
O=C(Nc1ccc(F)c(Cl)c1)N1c2ccccc2NCC1CN1CCOCC1 (stereo not drawn)	> 40 µM	7.3 µM	–
Cc1cc(NC(=O)N2CCNc3ccccc32)ccc1F	> 20 µM	0.24 µM	–
O=C(Nc1cc(F)c(F)c(F)c1)N1c2ccccc2NCC1CN1CCC(F)(F)CC1 (stereo not drawn)	> 50 µM	0.29 µM	–
O=C(Nc1ccc(F)c(Cl)c1)c1cccc2c1OCCO2	–	–	EC50 (Hepatitis B virus [8]): 1.02 µM; CC50 at 144 h [9]: > 50 µM
O=C(Nc1ccc(F)c(Cl)c1)N1CC(CN2CCOCC2)Nc2ccccc21 (stereo not drawn)	> 20 µM	> 10 µM	–
O=C(Nc1ccc(F)c(Cl)c1)N1CC(CN2CCC(F)(F)CC2)Nc2ccccc21 (stereo not drawn)	> 100 µM	4.32 µM	–
O=C(Nc1ccc(F)c(C(F)F)c1)N1CCNc2ccccc21	> 20 µM	0.19 µM	–
O=C(Nc1ccc(F)c(Cl)c1)N1c2ccccc2NCC1CN1CCC(F)(F)C1 (stereo not drawn)	> 100 µM	1.7 µM	–
O=C(Nc1cc(F)c(F)c(F)c1)N1CCN(C(=O)Nc2ccc(F)c(Cl)c2)c2ccccc21	> 20 µM	0.32 µM	–
CC(C)C1CNc2ccccc2N1C(=O)Nc1ccc(F)c(Cl)c1 (stereo not drawn)	> 100 µM	4.5 µM	–
N#Cc1cc(NC(=O)N2c3ccccc3NCC2CN2CCC(F)(F)CC2)ccc1F (stereo not drawn)	> 50 µM	0.09 µM	EC50 (Hepatitis B virus [8]): 0.15 µM; CC50 at 144 h [9]: > 50 µM

SMILES	CC50 at 48 h [1]	EC50 (Hepatitis B virus [2])	further results
O=C(Nc1ccc(F)c(Cl)c1)N1CCc2ccccc21	> 100 µM	0.97 µM	–
O=C(Nc1ccc(F)c(Cl)c1)N1CC(c2ccccc2)Nc2ccccc21 (stereo not drawn)	> 50 µM	10 µM	–
O=C(Nc1ccc(F)c(Cl)c1)N1CC(CN2CCOCC2)N(C(=O)Nc2ccc(F)c(Cl)c2)c2ccccc21 (stereo not drawn)	> 100 µM	2.03 µM	–
O=C(Nc1cc(F)c(F)c(Cl)c1)N1CCNc2ccccc21	> 100 µM	0.93 µM	–
O=C(Nc1ccnc(Cl)c1)N1CCN(C(=O)Nc2ccc(F)c(Cl)c2)c2ccccc21	> 20 µM	1.11 µM	–
O=C(Nc1ccc(F)c(Cl)c1)C1CCNc2ccccc21 (racemic)	> 100 µM	> 10 µM	–
O=C(Nc1ccc(F)c(C(F)(F)F)c1)N1CCNc2ccccc21	> 20 µM	0.32 µM	–
CC1CN(C(=O)Nc2ccc(F)c(Cl)c2)c2ccccc2N1 (stereo not drawn)	> 50 µM	> 10 µM	–
O=C(Nc1ccc(F)c(Cl)c1)N1CC(CN2CCC(F)(F)CC2)N(C(=O)Nc2ccc(F)c(Cl)c2)c2ccccc21 (stereo not drawn)	> 100 µM	1.61 µM	–
N#Cc1cc(NC(=O)N2CCNc3ccccc32)ccc1F	> 20 µM	0.52 µM	–
O=C(Nc1ccc(F)c(Cl)c1)N1c2ccccc2NCC1CN1CCC(F)(F)CC1 (stereo not drawn)	> 50 µM	0.28 µM	–
Cc1cc(NC(=O)N2c3ccccc3NCC2CN2CCC(F)(F)CC2)ccc1F (stereo not drawn)	> 50 µM	0.27 µM	–
O=C(NCc1cccc(Cl)c1)N1CCNc2ccccc21	> 100 µM	8.07 µM	–
O=C(Nc1cc(F)c(F)c(F)c1)N1CCNc2ccccc21	> 100 µM	0.63 µM	–
O=C(Nc1cccnc1)N1CCN(C(=O)Nc2ccc(F)c(Cl)c2)c2ccccc21	> 100 µM	5.76 µM	–
O=C(Nc1ccc(F)c(Cl)c1)N1CCCCc2ccccc21	> 100 µM	> 10 µM	–
O=C(Nc1ccc(F)c(Cl)c1)N1CCN(CCCCF)c2ccccc21	> 50 µM	> 10 µM	–
O=C(Nc1ccc(F)c(Cl)c1)N1CCCc2ccccc21	> 100 µM	1.55 µM	–

Reference: ChEMBL document CHEMBL5625195, “Identification of novel tetrahydroquinoxaline derived phenyl ureas as modulators of the hepatitis B virus nucleocapsid assembly” (Eur J Med Chem, 2023)
